Assay results from ChEMBL document CHEMBL4373656, “A MedChem toolbox for cereblon-directed PROTACs” (Medchemcomm, 2019).
Activity calls are given as the source filed them. The calls are words filed in the database; no cut-off is given here. *1 amine or outer side, *2 acyl side, *3 side chain or, on linkers, in order; H or OH if unused. Where a SMILES comes first, the peptide text is derived from it. The star is where a group is joined. X1 = O=C1CCC(N2C(=O)c3cccc(NCCCOCCCCOCCCN*)c3C2=O)C(=O)N1; Suc = O=C(CCC(=O)[*:2])[*:1]

Columns and labels:
[1] = biological target: T1, Cereblon/Ikaros (Homo sapiens) (UniProt Q96SW2+Q13422); assay: Protac activity at CRBN/ IKZF1 in human MM1S cells assessed as IKZF1 degradation by measuring IKZF1/tubulin ratio at 0.1 uM after 16 hrs by Western blot analysis relative to tubulin; type: cell-based; set-up: unit not given here
Summary of the method: (§1)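 MM1S multiple myeloma cells were exposed to each compound for 16 h at the indicated concentrations, including 100 nM and 1 μM. Lysates were analysed by western blot for CRBN and for the neo-substrate IKZF1.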

[2] = biological target: T1, Cereblon/Ikaros (Homo sapiens); assay: Protac activity at CRBN/ IKZF1 in human MM1S cells assessed as CRBN degradation at 100 nM to 1 uM after 16 hrs by Western blot analysis; type: cell-based; summary of the method: as §1
[3] = biological target: T1, Cereblon/Ikaros (Homo sapiens); assay: Protac activity at CRBN/ IKZF1 in human MM1S cells assessed as Bax protein expression at 0.1 to 10 uM after 16 hrs by Western blot analysis relative to tubulin; type: cell-based
[4] = biological target: T1, Cereblon/Ikaros (Homo sapiens); assay: Protac activity at CRBN/ IKZF1 in human MM1S cells assessed as reduction in IKZF1 degradation at 0.001 to 0.01 uM after 16 hrs by Western blot analysis; type: cell-based
MM1.S = assay: Antiproliferative activity against human MM1S cells at 1 nM to 10 uM after 4 hrs by CellTiter-Glo assay; type: functional, cell-based

SMILES	Ratio [1]	Activity [2]	Activity [3]	Activity [4]	Activity (MM1.S)
O=C(CC12CC3CC(CC(C3)C1)C2)NCCCOCCOCCCNc1cccc2c1C(=O)N(C1CCC(=O)NC1=O)C2=O (stereo not given)	15	inactive			
O=C1CCC(N2C(=O)c3cccc(NCCOCCOCCNc4cccc5c4C(=O)N(C4CCC(=O)NC4=O)C5=O)c3C2=O)C(=O)N1 (stereo not given)	79				
CSCC[C@H](NC(=O)[C@@H]1CCCN1C(=O)[C@@H](NC(=O)CCC(=O)NCCCOCCCCOCCCNc1cccc2c1C(=O)N(C1CCC(=O)NC1=O)C2=O)C(C)C)C(=O)N[C@@H](CC(C)C)C(=O)N[C@@H](CCCCN)C(=O)O (stereo not given in full) ({X1-Suc}-VPMLK-OH)			inactive		
Cc1ncsc1-c1ccc(CNC(=O)[C@@H]2C[C@@H](O)CN2C(=O)[C@@H](NC(=O)CCCCOCCCCCOCCCCCCNc2cccc3c2C(=O)N(C2CCC(=O)NC2=O)C3=O)C(C)(C)C)cc1 (stereo not given in full)	99				
O=C(CC12CC3CC(CC(C3)C1)C2)NCCOCCOCCOCCNc1cccc2c1C(=O)N(C1CCC(=O)NC1=O)C2=O (stereo not given)	16	inactive			
O=C(CC12CC3CC(CC(C3)C1)C2)NCCCOCCCCOCCCNc1cccc2c1C(=O)N(C1CCC(=O)NC1=O)C2=O (stereo not given)	30	inactive			
O=C(CC12CC3CC(CC(C3)C1)C2)NCCOCCOCCNc1cccc2c1C(=O)N(C1CCC(=O)NC1=O)C2=O (stereo not given)	7.1	inactive		Active	Active
O=C(CC12CC3CC(CC(C3)C1)C2)NCCCOCCOCCOCCCNc1cccc2c1C(=O)N(C1CCC(=O)NC1=O)C2=O (stereo not given)	24	inactive			
